The text below walks through data of PubChem BioAssay.

Activity calls are given as the source filed them.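 How the source made its calls: active means duplicate-averaged activation above buffer control mean plus 5 SD of those controls; inactive means the rest.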

The nature of this assay: thallium flux activation in parental CHO cells, counter-screen for KCNQ1 potentiator project (AID 493006).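 On activation: fluorescence ratio of max minus min over baseline after K+ and Tl+ depolarization.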 Conditions: parental CHO-K1 cells, FluxOR thallium flux, at 10 µM; hits give high values. In short, it runs like this:
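Material: parental CHO-K1 cells, FluxOR dye-loaded; Also added: Potassium/thallium depolarization pulse; Schedule: overnight 37 °C plating, 90 min dye, 20 min dark compound; Signal: kinetic FluxOR fluorescence, 10 s baseline, 110 s after stimulus.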
In general terms: The purpose of a counterscreen is to sort out artefacts and off-target activity.
As to `CCCCn1c(N)c(N(CC)C(=O)CSCc2c(C)noc2C)c(=O)[nH]c1=O`, the result was inactive. Regarding `CC(Sc1n[nH]c(N)n1)C(=O)NC1CCCCC1C` (stereo not given), the activation was 152% (active). Regarding `COc1ccccc1C(=O)OCC(=O)Nc1ccc(Cl)cn1`, the result was inactive.

As for `COc1cccc(C(=O)NNC(=O)C(=O)Nc2cccc(Cl)c2C)c1`, the activation was 195% (active).

With `CN1CCN(CC/C=C2/c3ccccc3Sc3ccc(S(=O)(=O)N(C)C)cc32)CC1`, the outcome was inactive. Take `CC(C)c1nc2n[nH]c(N)c2c2c1CCCC2`: the outcome was inactive. The same measure, in the same setting: to `O=C(c1ccc(S(=O)(=O)N2CCCC2)cc1)N1CCN(c2cccc(Cl)c2)CC1` belongs “inactive”. For `CCCOc1ccc(-c2c(=O)n(O)c3ccccc3[n+]2[O-])cc1`, the activation is 237% (active). With `Cc1cccc(NC(=S)NC(=O)c2ccc(Br)o2)c1C`, the result was inactive. The same measure, in the same setting: for `COCCn1cnc2c1c(=O)n(CC#N)c(=O)n2Cc1ccccc1` the value was “inactive”; for `COc1ccc(-c2sc(C(=O)c3ccc(Cl)cc3Cl)cc2CC(=O)O)cc1`, “inactive”. Turning to `CC(C)c1ccc(C(=O)NC2=NCCS2)cc1`, the outcome was inactive. On the same count and under the same terms, to `COc1ccc(-c2cc(C(=O)Nc3c(Cl)cc(Cl)cc3Cl)c3ccccc3n2)cc1OC` belongs “inactive”.

On to `CCOC(=O)/C(C)=N/NC(=O)c1ccc([N+](=O)[O-])cc1`, for which the activation was 328% (active).

Take `CCOC(=O)c1c(NC(=S)NCC2CCCO2)sc(C)c1C` (stereo not given): the outcome was inactive. On the same count and under the same terms, for `CC(=O)OC1OCCOC1NC(=S)Nc1ccc(C)cc1` (stereo not given) the value was “inactive”.

In the case of `CCCCOC(=O)c1ccc(NC(=S)NC(=O)c2c(Cl)cnn2CC)cc1`, the activation was 208% (active). For the compound `COc1cccc(OCC(=O)NNC(=O)C(=O)Nc2cccc(C)c2)c1`, the activation was 188% (active).

As for `O=C(/C=C/c1ccccc1)C1C(=O)c2ccccc2C1=O`, the result was inactive. Turning to `CCCc1cc(=O)n2[nH]cc(-c3ccc(Cl)cc3)c2n1`, the activation is 168% (active). Turning to `CC(C)(C)CC(C)(C)NCC(O)COCCOc1ccc(Br)cc1` (stereo not given), the outcome was inactive.

With `Cc1sc(-n2c(C)cc(/C=N/n3cnnc3)c2C)c(C#N)c1C`, the result was inactive. The same measure, in the same setting: for `COC(=O)[C@@H]1CCCN1C(=O)CCc1nnc(CCC2CCCCC2)o1` the value was “inactive”; for `COC(=O)C1SCC2C(=O)N(Cc3ccc(F)cc3)CC(=O)N21` (stereo not given), “inactive”. `COc1cccc(OCC(=O)NNC(=O)C(=O)Nc2ccc(OC)cc2OC)c1`: the activation is 172% (active). `CCOC(=O)c1c(NC(=S)NCc2ccccc2)sc2c1CCN(C(=O)OCC)C2`: the outcome was inactive. Still for that read-out and setting: to `O=C(NC1CCCC1)C(c1cccnc1)N(C(=O)c1csnn1)C1CC1` (stereo not given) belongs “inactive”.

As to `c1ccc(-n2cnc3cc(NCc4cccs4)ccc32)cc1`, the result was inactive.

On to `Cc1ccc(NC(=O)CCS(=O)(=O)c2cccc3nonc23)c(Br)c1`, for which the outcome was inactive.

As for `CCOc1ccc(-c2c(=O)n(O)c3ccccc3[n+]2[O-])cc1`, the activation is 224% (active).

Take `COc1ccc(NC(=O)C(=O)NNC(=O)c2ccc(Cl)cc2Cl)cc1`: the activation is 412% (active). Regarding `O=[N+]([O-])c1ccc(/C=C/C2=NN(c3ccccc3)C(c3ccco3)C2)o1` (stereo not given), the result was inactive. Still for that read-out and setting: for `Cc1cccc(OCC(=O)O/N=C(\N)c2ccc(Cl)cc2)c1` the value was “inactive”. On the same count and under the same terms, to `NNC(=O)c1sccc1OCc1ccc(Cl)cc1Cl` belongs “inactive”; to `Cc1nc2c(c3c1[nH]c1ccccc13)C(=O)CC(C)(C)C2`, “inactive”. Still for that read-out and setting: for `CS(=O)(=O)c1ccc(C(=O)OCc2nnc(-c3ccc(Cl)cc3)o2)cc1[N+](=O)[O-]` the value was “inactive”; for `O=c1c2cccnc2n(-c2ccccc2)n1Cc1ccc(Cl)cc1`, “inactive”; for `CCOC(=O)CSc1nc2ccccc2c(=O)n1-c1ccc(C)cn1`, “inactive”. Consider `S=c1[nH]cnc2scc(-c3ccc(Cl)cc3)c12`, for which the activation is 158% (active). The same measure, in the same setting: for `CCOC(=O)c1c(-c2ccccc2)csc1NC(=S)NC` the value was 286% (active).
